This passage reports inhibition and Activity results from ChEMBL document CHEMBL1154608, “Substituted 2-aminothiopen-derivatives: a potential new class of GluR6-antagonists” (Eur J Med Chem, 2010).

Data set [1] addresses Glutamate receptor ionotropic kainate 1 (Homo sapiens) (UniProt P39086). Kind of data set: Antagonist activity at human recombinant GluR5 expressed in HEK cells coexpressing aequorine assessed as inhibition of glutamate-induced Ca2+ influx at 100 uM by luminescence reporter assay relative to control. The note with it: HEK293. On the technique in general: A reporter such as luciferase makes a cellular process visible.

In data set [2] the target is Glutamate receptor ionotropic kainate 2 (Homo sapiens) (UniProt Q13002). Description: Antagonist activity at human recombinant GluR6 expressed in HEK cells coexpressing aequorine assessed as inhibition of glutamate-induced Ca2+ influx at 10 uM by luminescence reporter assay relative to control. To be noted: HEK293.
Glutamate receptor ionotropic kainate 2 (Homo sapiens), sequence (Q13002 whole entry, looked up): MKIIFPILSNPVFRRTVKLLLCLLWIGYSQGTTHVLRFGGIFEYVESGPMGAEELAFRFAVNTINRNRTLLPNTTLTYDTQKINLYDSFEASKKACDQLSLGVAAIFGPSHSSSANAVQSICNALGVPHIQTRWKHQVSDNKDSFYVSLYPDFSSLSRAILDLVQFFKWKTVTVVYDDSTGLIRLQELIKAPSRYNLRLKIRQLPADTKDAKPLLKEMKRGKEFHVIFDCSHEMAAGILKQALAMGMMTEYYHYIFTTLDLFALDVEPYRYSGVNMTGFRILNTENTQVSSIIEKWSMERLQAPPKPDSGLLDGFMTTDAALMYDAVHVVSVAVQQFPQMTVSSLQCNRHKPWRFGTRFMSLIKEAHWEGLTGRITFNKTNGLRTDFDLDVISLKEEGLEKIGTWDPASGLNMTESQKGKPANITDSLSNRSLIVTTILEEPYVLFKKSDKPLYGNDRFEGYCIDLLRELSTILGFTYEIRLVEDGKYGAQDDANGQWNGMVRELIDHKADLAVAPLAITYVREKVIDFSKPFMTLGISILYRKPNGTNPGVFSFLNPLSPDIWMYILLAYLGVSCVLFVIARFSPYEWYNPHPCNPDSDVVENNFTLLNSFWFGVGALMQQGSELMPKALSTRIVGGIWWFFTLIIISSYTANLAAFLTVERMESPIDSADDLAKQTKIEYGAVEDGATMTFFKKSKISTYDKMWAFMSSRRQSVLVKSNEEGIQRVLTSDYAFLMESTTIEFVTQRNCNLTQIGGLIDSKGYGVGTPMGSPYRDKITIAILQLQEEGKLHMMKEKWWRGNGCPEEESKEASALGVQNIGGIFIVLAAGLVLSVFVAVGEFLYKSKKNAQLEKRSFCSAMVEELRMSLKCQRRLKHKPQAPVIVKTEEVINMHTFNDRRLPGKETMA
The target in data set [3] is Glutamate receptor ionotropic kainate 1 (Homo sapiens) (UniProt P39086). Kind of data set: Antagonist activity at human recombinant GluR5 expressed in HEK cells coexpressing aequorine assessed as inhibition of glutamate-induced Ca2+ influx at 10 uM by luminescence reporter assay relative to control. To be noted: HEK293.
Glutamate receptor ionotropic kainate 1 (Homo sapiens), sequence (P39086 whole entry, looked up): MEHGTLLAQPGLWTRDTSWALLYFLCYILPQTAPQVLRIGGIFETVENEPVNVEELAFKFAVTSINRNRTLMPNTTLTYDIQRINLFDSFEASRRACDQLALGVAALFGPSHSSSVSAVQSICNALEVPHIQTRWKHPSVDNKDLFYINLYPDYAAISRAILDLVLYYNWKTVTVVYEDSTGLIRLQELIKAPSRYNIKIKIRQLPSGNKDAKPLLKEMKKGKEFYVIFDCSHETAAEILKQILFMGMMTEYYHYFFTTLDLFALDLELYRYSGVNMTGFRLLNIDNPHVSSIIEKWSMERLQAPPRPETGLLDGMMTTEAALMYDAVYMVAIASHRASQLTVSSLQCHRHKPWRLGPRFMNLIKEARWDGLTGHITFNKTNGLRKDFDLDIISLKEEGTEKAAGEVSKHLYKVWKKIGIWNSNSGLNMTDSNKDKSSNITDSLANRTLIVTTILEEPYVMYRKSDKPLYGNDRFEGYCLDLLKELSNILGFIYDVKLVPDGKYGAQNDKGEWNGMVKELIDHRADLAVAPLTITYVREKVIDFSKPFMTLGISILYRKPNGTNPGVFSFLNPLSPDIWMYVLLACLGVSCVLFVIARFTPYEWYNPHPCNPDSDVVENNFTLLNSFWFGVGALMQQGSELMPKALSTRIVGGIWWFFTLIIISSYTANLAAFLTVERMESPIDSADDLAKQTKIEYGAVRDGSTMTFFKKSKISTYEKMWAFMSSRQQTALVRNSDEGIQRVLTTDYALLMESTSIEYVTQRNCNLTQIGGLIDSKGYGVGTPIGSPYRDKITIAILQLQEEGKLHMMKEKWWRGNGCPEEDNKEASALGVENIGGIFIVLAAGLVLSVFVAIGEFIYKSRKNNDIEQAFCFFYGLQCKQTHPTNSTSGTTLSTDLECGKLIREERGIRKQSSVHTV
Data set [4] in a line: Cytotoxicity against monkey COS7 cells at 0.1 to 10 uM after 24 hrs by MTT assay. The note with it: chlorocebus aethiops, cos-7, 24 h. On the technique in general: Formazan colour is commonly taken as a measure of viable cells.
The subject of data set [5] is N2a. Kind of data set: Cytotoxicity against mouse N2A cells at 0.1 to 10 uM after 24 hrs by MTT assay. The format is cell-based. The method, boiled down: (§1)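 Cell viability was measured by MTT in N2A neuroblastoma and COS7 monkey kidney cells after 24 h compound incubation. Formazan was released with lysis buffer and absorbance was read at 590 nm.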
The subject of data set [6] is N2a. Description: Cytotoxicity against mouse N2A cells at 100 uM after 24 hrs by MTT assay. In kind it is cell-based. The method, boiled down:
as §1

Data set [7] can be described thus: Cytotoxicity against monkey COS7 cells at 100 uM after 24 hrs by MTT assay. To be noted: chlorocebus aethiops, cos-7, 24 h.
Data set [8] deals with Glutamate receptor ionotropic kainate 2 (Homo sapiens) (UniProt Q13002). Description: Antagonist activity at human recombinant GluR6 expressed in HEK cells coexpressing aequorine assessed as inhibition of glutamate-induced Ca2+ influx at 100 uM by luminescence reporter assay relative to control. The note with it: HEK293.

Usually inhibition stands for the change of the read-out against control, counted positive when it falls.

Turning to `CCOC(=O)c1cc(-c2ccccc2)sc1N`, the inhibition in data set [1] is 25%; in data set [2] it was -1%.

For the compound `CCOC(=O)c1c(NC(=O)C(F)(F)F)sc(-c2ccccc2)c1C`, the inhibition in data set [3] came out at 18%; in data set [2], 20%.

`CCOC(=O)c1c(NC(=O)CNCc2ccccc2)sc(-c2ccccc2)c1C`: the inhibition was 25% in data set [3] and 4% in data set [2].

With `Cc1c(-c2ccccc2)sc(N)c1C(=O)O`, the inhibition in data set [1] is 20%; in data set [2], 44%.

For `Cc1c(-c2ccccc2)sc(N)c1C#N`, in data set [3], the inhibition came out at 17%.

On to `CCOC(=O)c1c(NC(=O)CN2CCOCC2)sc(-c2ccccc2)c1C`, for which the inhibition in data set [3] worked out at 14%; in data set [2], 9%.

For the compound `CCOC(=O)c1c(N)sc(-c2ccccc2)c1-c1ccccc1`, the inhibition in data set [3] was 13%. In addition, the Activity entry in data set [4] is recorded as “Non-toxic”; with N2a [5] it was “Non-toxic”; with N2a [6], “Toxic”.

With `CCNC(=S)Nc1sc(-c2ccccc2)c(C)c1C(=O)OCC`, the inhibition in data set [3] is 7%; in data set [2], -6.5%.

Turning to `NC(=O)c1c(N)sc2c1CCCC2`, the inhibition in data set [3] was 4%; in data set [2], 13%.

As to `CCn1c(=O)[nH]c2sc3c(c2c1=O)CCCC3`, the results for the inhibition in data set [3] and in data set [2] were 6% and 7.1%, respectively.

For `CCSc1nc2sc3c(c2c(=O)[nH]1)CCCC3`, the figures for the inhibition in data set [3] and in data set [2] were 8% and 4%, respectively.

Regarding `CCOC(=O)c1c(N=NN2CCOCC2)sc(-c2ccccc2)c1C`, the inhibition in data set [3] turned out to be 4%.

In the case of `CCOC(=O)C(=O)Nc1sc(-c2ccccc2)c(C)c1C(=O)OCC`, the inhibition turned out to be 4% in data set [3] and 10% in data set [2].

Turning to `Cc1c(-c2ccccc2)sc(N)c1C(=O)c1ccccc1`, the inhibition in data set [3] amounted to 17%.

For the compound `Cc1c(-c2ccccc2)sc(N)c1C(=O)OC(C)(C)C`, the inhibition in data set [3] turned out to be 4%.

`CCOC(=O)c1c(NC(=O)c2ccccc2)sc(-c2ccccc2)c1C`: the inhibition in data set [3] is -3%; in data set [2], 5%.

On to `CCn1c(=O)[nH]c2sc(-c3ccccc3)c(C)c2c1=O`, for which the results for the inhibition in data set [3] and in data set [2] were 11.8% and 9.5%, respectively.

Take `CCOC(=O)c1c(NC)sc(-c2ccccc2)c1C`: the inhibition in data set [3] was determined as 4.5%; in data set [2], 19%.

As for `CCSc1nc2sc(-c3ccccc3)c(C)c2c(=O)[nH]1`, the results for the inhibition in data set [3] and in data set [2] were 1% and 0%, respectively.

As for `CCNC(=O)Nc1sc(-c2ccccc2)c(C)c1C(=O)OCC`, the inhibition in data set [3] came out at 0.5%; in data set [2], 9%.

Regarding `CCNC(=O)Nc1sc2c(c1C(N)=O)CCCC2`, the values for the inhibition in data set [3] and in data set [2] were 0.1% and 12%, respectively.

`CCOC(=O)c1c(N=NN(C)C)sc(-c2ccccc2)c1C`: the inhibition in data set [3] is 10%.

On to `CCOC(=O)c1c(NC(C)=O)sc(-c2ccccc2)c1C`, for which the inhibition came out at 3% in data set [3] and 4% in data set [2].

For the compound `COC(=O)c1c(N)sc(-c2ccccc2)c1C`, the Activity entry (in data set [7]; in data set [4]; with N2a [5]) was “Non-toxic” each time.

`CCNC(=O)Nc1sc(-c2ccccc2)c(C)c1C(N)=O`: the inhibition was found to be 5.8% in data set [3] and 17% in data set [2].

On to `CCOC(=O)c1c(N)sc(-c2ccc(OC)cc2)c1C`, for which the inhibition in data set [3] amounted to 1%.

Take `CCCOC(=O)c1c(N)sc(-c2ccccc2)c1C`: in data set [3], the inhibition is 5%. Moreover, the Activity entry is “Toxic” in data set [7], “Non-toxic” in data set [4], “Non-toxic” with N2a [5] and “Toxic” in the data set with N2a [6].

For the compound `CCOC(=O)c1c(N=C=S)sc(-c2ccccc2)c1C`, in data set [3], the inhibition stood at 0%. In addition, the Activity entry in data set [7] is on record as “Toxic”; in data set [4], “Non-toxic”; with N2a [5], “Non-toxic”; in the data set with N2a [6], “Toxic”.

On to `CCOC(=O)c1c(N)sc2c1CCCC2`, for which the inhibition is 7% in data set [3] and 11% in data set [2].

Regarding `CCOC(=O)c1c(Cl)sc(-c2ccccc2)c1C`, the inhibition in data set [3] turned out to be 0%.

Consider `CCOC(=O)c1c(-n2cccc2)sc(-c2ccccc2)c1C`, for which the results for the inhibition in data set [3] and in data set [2] were -1% and 2%, respectively.

As for `Cc1c(-c2ccccc2)sc2[nH]c(=S)[nH]c(=O)c12`, the figures for the inhibition in data set [3] and in data set [2] were 10% and -2%, respectively.

As to `CCOC(=O)c1c(N=NC#N)sc(-c2ccccc2)c1C`, in data set [3], the inhibition was determined as 7%.

For the compound `CCOC(=O)Nc1sc(-c2ccccc2)c(C)c1C(N)=O`, the inhibition in data set [3] came to 19%; in data set [2], 12%.

Consider `CCOC(=O)Nc1sc2c(c1C(N)=O)CCCC2`, for which the inhibition in data set [3] was determined as 14%; in data set [2] it was 17%.

Consider `CCOC(=O)c1c(N)sc(-c2ccccc2)c1C`, for which the inhibition in data set [3] was 12%. The Activity entry is recorded as “Toxic” in data set [7], “Non-toxic” in data set [4], “Non-toxic” in the data set on N2a [5] and “Toxic” with N2a [6].

Consider `CCOC(=O)c1c(N)sc(-c2ccc(F)cc2)c1C`, for which, in data set [3], the inhibition stood at 0%.

For the compound `CCOC(=O)Nc1cc(C)c(-c2ccccc2)s1`, the inhibition in data set [3] turned out to be 1%; in data set [2], 18%.

Turning to `CCOC(=O)c1c(N)sc(-c2ccccc2Cl)c1C`, the inhibition in data set [3] came to 10%.

On to `Cc1c(-c2ccccc2)sc(N)c1C(N)=O`, for which the inhibition in data set [8] amounted to 3%; in data set [1], 2%.

On to `CCNC(=O)c1c(N)sc(-c2ccccc2)c1C`, for which the inhibition turned out to be 9% in data set [3] and 4% in data set [2].

In the case of `Oc1nc(S)nc2sc3c(c12)CCCC3`, the inhibition in data set [3] worked out at 17%; in data set [2], 0%.

Regarding `CCOC(=O)Nc1sc(-c2ccccc2)c(C)c1C(=O)O`, the results for the inhibition in data set [3] and in data set [2] were 12% and 7%, respectively.
